{"source": "ChEMBL document CHEMBL1153959", "about": "“QSAR analysis of pyrazolidine-3,5-diones derivatives as Dyrk1A inhibitors” (Bioorg Med Chem Lett, 2009)", "key": {"[1]": {"biological_target": "Dual specificity tyrosine-phosphorylation-regulated kinase 1A (Mus musculus) (UniProt Q61214)", "experiment": "Inhibition of Dyrk1 autophosphorylation"}, "Homo sapiens": {"organism": "Homo sapiens", "experiment": "Inhibition of human PKA at 10 uM", "design": "scale not given: the % may be the effect or the level left", "summary_of_the_method": "(§1)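 Each human kinase was assayed with ATP at that kinase's own Km value. Activity was expressed as a percentage of control incubations run without inhibitor. Values are means of duplicate determinations with SD.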"}, "[2]": {"biological_target": "T1, Dual specificity tyrosine-phosphorylation-regulated kinase 2 (Homo sapiens) (UniProt Q92630)", "T1 sequence (whole entry)": "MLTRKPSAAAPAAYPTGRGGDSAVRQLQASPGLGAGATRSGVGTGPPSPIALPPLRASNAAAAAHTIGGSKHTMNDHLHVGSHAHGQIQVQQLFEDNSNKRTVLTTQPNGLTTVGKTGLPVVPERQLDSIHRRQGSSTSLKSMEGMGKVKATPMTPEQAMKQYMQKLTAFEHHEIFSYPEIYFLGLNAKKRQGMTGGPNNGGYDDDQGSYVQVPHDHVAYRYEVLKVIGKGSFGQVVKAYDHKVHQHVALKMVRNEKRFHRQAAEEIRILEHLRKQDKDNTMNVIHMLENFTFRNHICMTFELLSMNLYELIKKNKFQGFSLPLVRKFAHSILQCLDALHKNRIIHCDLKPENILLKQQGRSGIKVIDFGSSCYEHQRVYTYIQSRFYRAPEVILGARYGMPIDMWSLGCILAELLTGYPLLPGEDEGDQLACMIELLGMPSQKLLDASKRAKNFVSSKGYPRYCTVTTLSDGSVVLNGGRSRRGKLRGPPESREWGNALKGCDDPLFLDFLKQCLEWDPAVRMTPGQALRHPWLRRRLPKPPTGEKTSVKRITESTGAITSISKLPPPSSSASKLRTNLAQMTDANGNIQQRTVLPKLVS", "experiment": "Inhibition of human DYRK2 at 10 uM", "design": "scale not given: the % may be the effect or the level left", "summary_of_the_method": "as §1"}, "[3]": {"biological_target": "Protein kinase C alpha type (Homo sapiens) (UniProt P17252)", "experiment": "Inhibition of human PKCalpha at 10 uM", "design": "scale not given: the % may be the effect or the level left", "summary_of_the_method": "as §1"}, "[4]": {"biological_target": "MAP kinase-activated protein kinase 2 (Homo sapiens) (UniProt P49137)", "sequence (P49137 whole entry, looked up)": "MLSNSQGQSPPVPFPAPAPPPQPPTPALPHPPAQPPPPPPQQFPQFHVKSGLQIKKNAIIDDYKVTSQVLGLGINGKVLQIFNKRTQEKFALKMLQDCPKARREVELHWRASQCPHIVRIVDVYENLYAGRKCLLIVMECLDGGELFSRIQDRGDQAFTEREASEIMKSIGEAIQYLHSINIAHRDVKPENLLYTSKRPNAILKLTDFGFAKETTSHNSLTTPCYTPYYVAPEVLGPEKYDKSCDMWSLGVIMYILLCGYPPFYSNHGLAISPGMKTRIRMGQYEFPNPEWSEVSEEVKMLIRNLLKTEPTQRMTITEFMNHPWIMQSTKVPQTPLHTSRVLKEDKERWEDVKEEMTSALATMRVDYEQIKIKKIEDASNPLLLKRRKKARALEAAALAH", "experiment": "Inhibition of human MAPK2 at 10 uM", "design": "scale not given: the % may be the effect or the level left", "summary_of_the_method": "as §1"}, "[5]": {"biological_target": "Mitogen-activated protein kinase 10 (Homo sapiens) (UniProt P53779)", "sequence (P53779 whole entry)": "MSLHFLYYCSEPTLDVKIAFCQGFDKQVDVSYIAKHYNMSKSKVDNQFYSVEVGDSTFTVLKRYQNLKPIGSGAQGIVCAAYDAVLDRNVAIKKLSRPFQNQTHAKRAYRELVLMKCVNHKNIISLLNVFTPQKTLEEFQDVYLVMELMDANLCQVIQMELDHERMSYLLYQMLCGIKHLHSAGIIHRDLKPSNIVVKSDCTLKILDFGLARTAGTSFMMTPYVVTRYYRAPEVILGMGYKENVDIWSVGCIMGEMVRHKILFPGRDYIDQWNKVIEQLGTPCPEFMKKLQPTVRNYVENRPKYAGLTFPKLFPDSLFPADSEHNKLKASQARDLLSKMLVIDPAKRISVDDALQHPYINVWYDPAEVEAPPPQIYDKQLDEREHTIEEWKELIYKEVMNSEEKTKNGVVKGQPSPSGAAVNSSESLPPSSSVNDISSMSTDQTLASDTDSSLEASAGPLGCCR", "experiment": "Inhibition of human JNK3 at 10 uM", "design": "scale not given: the % may be the effect or the level left", "summary_of_the_method": "as §1"}, "[6]": {"biological_target": "Dual specificity protein kinase CLK3 (Homo sapiens) (UniProt P49761)", "sequence (P49761 whole entry, looked up)": "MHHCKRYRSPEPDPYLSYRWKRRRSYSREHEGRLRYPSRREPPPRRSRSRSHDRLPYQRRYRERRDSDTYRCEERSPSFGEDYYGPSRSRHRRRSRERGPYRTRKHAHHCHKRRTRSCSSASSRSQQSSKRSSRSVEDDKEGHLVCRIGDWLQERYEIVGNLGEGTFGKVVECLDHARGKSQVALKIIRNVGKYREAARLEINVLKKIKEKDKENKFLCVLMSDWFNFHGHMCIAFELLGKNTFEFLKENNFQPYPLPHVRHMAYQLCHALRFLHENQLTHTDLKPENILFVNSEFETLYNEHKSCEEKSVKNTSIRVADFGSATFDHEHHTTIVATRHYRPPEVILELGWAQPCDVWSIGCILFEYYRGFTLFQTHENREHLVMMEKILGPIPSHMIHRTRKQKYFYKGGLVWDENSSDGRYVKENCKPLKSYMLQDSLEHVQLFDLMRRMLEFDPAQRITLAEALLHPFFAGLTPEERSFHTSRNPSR", "experiment": "Inhibition of human CLK3 at 10 uM", "design": "scale not given: the % may be the effect or the level left", "summary_of_the_method": "as §1"}, "[7]": {"biological_target": "Glycogen synthase kinase-3 beta (Homo sapiens) (UniProt P49841)", "sequence (P49841 whole entry, looked up)": "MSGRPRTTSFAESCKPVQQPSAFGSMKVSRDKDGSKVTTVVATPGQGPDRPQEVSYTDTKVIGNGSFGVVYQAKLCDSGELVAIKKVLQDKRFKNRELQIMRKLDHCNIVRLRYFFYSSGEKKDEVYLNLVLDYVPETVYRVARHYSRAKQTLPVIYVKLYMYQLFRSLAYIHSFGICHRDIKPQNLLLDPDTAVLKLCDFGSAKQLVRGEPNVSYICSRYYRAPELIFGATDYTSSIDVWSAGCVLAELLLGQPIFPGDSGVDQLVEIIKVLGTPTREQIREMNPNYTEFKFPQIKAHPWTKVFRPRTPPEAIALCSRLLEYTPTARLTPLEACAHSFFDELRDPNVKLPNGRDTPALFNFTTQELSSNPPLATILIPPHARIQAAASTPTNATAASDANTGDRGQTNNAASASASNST", "experiment": "Inhibition of human GSK3-beta at 10 uM", "design": "scale not given: the % may be the effect or the level left", "summary_of_the_method": "as §1"}, "[8]": {"biological_target": "Cyclin-dependent kinase 5/CDK5 activator 1 (Homo sapiens) (UniProt Q00535+Q15078)", "sequence (Q00535 whole entry)": "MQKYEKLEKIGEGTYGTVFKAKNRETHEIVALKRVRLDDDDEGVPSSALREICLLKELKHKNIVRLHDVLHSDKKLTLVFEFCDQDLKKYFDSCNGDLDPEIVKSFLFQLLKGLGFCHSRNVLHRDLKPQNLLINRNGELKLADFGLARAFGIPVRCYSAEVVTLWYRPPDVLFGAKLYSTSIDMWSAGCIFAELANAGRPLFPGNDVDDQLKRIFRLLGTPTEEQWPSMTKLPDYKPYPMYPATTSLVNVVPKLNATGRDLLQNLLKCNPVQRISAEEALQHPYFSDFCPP", "sequence (Q15078 99-307 partner limits assumed)": "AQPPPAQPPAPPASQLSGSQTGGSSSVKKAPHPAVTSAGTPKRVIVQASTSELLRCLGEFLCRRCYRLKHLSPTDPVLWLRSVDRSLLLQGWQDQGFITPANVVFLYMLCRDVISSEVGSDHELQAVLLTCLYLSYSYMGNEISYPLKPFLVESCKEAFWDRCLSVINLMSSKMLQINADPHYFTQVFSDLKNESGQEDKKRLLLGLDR", "experiment": "Inhibition of human CDK5/p35 at 10 uM", "format": "protein-complex assay", "design": "scale not given: the % may be the effect or the level left", "summary_of_the_method": "as §1"}}}
{"smiles": "COc1ccc(/C=C2\\C(=O)NN(c3ccc(Cl)c(Cl)c3)C2=O)cc1", "values": [{"measurement": "IC50", "setting": "[1]", "result": "> 50", "unit": "µM"}]}
{"smiles": "COc1ccc(N2NC(=O)/C(=C\\c3ccc(O)c(OC)c3)C2=O)cc1", "values": [{"measurement": "IC50", "setting": "[1]", "result": 1.2, "unit": "µM"}]}
{"smiles": "O=C1NN(c2ccc(Cl)c(Cl)c2)C(=O)/C1=C/c1ccc(F)c(F)c1", "values": [{"measurement": "IC50", "setting": "[1]", "result": 5, "unit": "µM"}]}
{"smiles": "COc1ccc(N2NC(=O)/C(=C\\c3ccccc3F)C2=O)cc1", "values": [{"measurement": "IC50", "setting": "[1]", "result": "> 50", "unit": "µM"}]}
{"smiles": "COc1ccc(N2NC(=O)/C(=C\\c3cccc(Cl)c3Cl)C2=O)cc1", "values": [{"measurement": "IC50", "setting": "[1]", "result": "> 50", "unit": "µM"}]}
{"smiles": "O=C1NN(c2ccc(Cl)c(Cl)c2)C(=O)/C1=C/c1ccc(O)c([N+](=O)[O-])c1", "values": [{"measurement": "Activity", "setting": "Homo sapiens", "result": 72, "unit": "%"}, {"measurement": "Activity", "setting": "[2]", "result": 17, "unit": "%"}, {"measurement": "Activity", "setting": "[3]", "result": 82, "unit": "%"}, {"measurement": "Activity", "setting": "[4]", "result": 105, "unit": "%"}, {"measurement": "Activity", "setting": "[5]", "result": 94, "unit": "%"}, {"measurement": "Activity", "setting": "[6]", "result": 75, "unit": "%"}, {"measurement": "IC50", "setting": "[1]", "result": 0.6, "unit": "µM"}, {"measurement": "Activity", "setting": "[7]", "result": 102, "unit": "%"}, {"measurement": "Activity", "setting": "[8]", "result": 91, "unit": "%"}]}
{"smiles": "O=C1NN(c2ccc(Cl)c(Cl)c2)C(=O)/C1=C/c1cccc(Cl)c1Cl", "values": [{"measurement": "IC50", "setting": "[1]", "result": 15, "unit": "µM"}]}
{"smiles": "COc1ccc(N2NC(=O)/C(=C\\c3ccc(OC)c(O)c3)C2=O)cc1", "values": [{"measurement": "IC50", "setting": "[1]", "result": "> 50", "unit": "µM"}]}
{"smiles": "COc1ccc(/C=C2\\C(=O)NN(c3ccc(Cl)c(Cl)c3)C2=O)cc1O", "values": [{"measurement": "IC50", "setting": "[1]", "result": "> 50", "unit": "µM"}]}
{"smiles": "COc1ccc(N2NC(=O)/C(=C\\c3cc(OC)c(O)c(OC)c3)C2=O)cc1", "values": [{"measurement": "IC50", "setting": "[1]", "result": "> 50", "unit": "µM"}]}
{"smiles": "O=C1NN(c2ccc(Cl)c(Cl)c2)C(=O)/C1=C/c1ccccc1F", "values": [{"measurement": "IC50", "setting": "[1]", "result": "> 50", "unit": "µM"}]}
{"smiles": "COc1cccc(/C=C2\\C(=O)NN(c3ccc(Cl)c(Cl)c3)C2=O)c1", "values": [{"measurement": "IC50", "setting": "[1]", "result": "> 50", "unit": "µM"}]}
{"smiles": "O=C1NN(c2ccc(Cl)c(Cl)c2)C(=O)/C1=C/c1ccc(Cl)cc1", "values": [{"measurement": "IC50", "setting": "[1]", "result": 20, "unit": "µM"}]}
{"smiles": "O=C1NN(c2ccc(Cl)c(Cl)c2)C(=O)/C1=C/c1cc(O)cc(O)c1", "values": [{"measurement": "IC50", "setting": "[1]", "result": "> 50", "unit": "µM"}]}
{"smiles": "COc1ccc(N2NC(=O)/C(=C\\c3ccccc3OC)C2=O)cc1", "values": [{"measurement": "IC50", "setting": "[1]", "result": "> 50", "unit": "µM"}]}
{"smiles": "O=C1NN(c2ccc(Cl)c(Cl)c2)C(=O)/C1=C/c1ccccc1", "values": [{"measurement": "IC50", "setting": "[1]", "result": "> 50", "unit": "µM"}]}
{"smiles": "COc1ccc(N2NC(=O)/C(=C\\c3cc(OC)cc(OC)c3)C2=O)cc1", "values": [{"measurement": "IC50", "setting": "[1]", "result": "> 50", "unit": "µM"}]}
{"smiles": "COc1ccc(N2NC(=O)/C(=C\\c3cccc(OC)c3)C2=O)cc1", "values": [{"measurement": "IC50", "setting": "[1]", "result": "> 50", "unit": "µM"}]}
{"smiles": "O=C1NN(c2ccc(Cl)c(Cl)c2)C(=O)/C1=C/c1c(Cl)cccc1Cl", "values": [{"measurement": "IC50", "setting": "[1]", "result": "> 50", "unit": "µM"}]}
{"smiles": "COc1ccc(/C=C2\\C(=O)NN(c3ccc(Cl)c(Cl)c3)C2=O)c(OC)c1", "values": [{"measurement": "IC50", "setting": "[1]", "result": "> 50", "unit": "µM"}]}
{"smiles": "COc1cc(/C=C2\\C(=O)NN(c3ccc(Cl)c(Cl)c3)C2=O)ccc1O", "values": [{"measurement": "IC50", "setting": "[1]", "result": 2.5, "unit": "µM"}]}
{"smiles": "O=C1NN(c2ccc(Cl)c(Cl)c2)C(=O)/C1=C/c1ccccc1Cl", "values": [{"measurement": "IC50", "setting": "[1]", "result": 20, "unit": "µM"}]}
{"smiles": "COc1cc(/C=C2\\C(=O)NN(c3ccc(C#N)cc3)C2=O)ccc1O", "values": [{"measurement": "Activity", "setting": "Homo sapiens", "result": 69, "unit": "%"}, {"measurement": "Activity", "setting": "[2]", "result": 78, "unit": "%"}, {"measurement": "Activity", "setting": "[3]", "result": 77, "unit": "%"}, {"measurement": "Activity", "setting": "[4]", "result": 110, "unit": "%"}, {"measurement": "Activity", "setting": "[5]", "result": 93, "unit": "%"}, {"measurement": "Activity", "setting": "[6]", "result": 93, "unit": "%"}, {"measurement": "IC50", "setting": "[1]", "result": 0.6, "unit": "µM"}, {"measurement": "Activity", "setting": "[7]", "result": 76, "unit": "%"}, {"measurement": "Activity", "setting": "[8]", "result": 104, "unit": "%"}]}
{"smiles": "COc1ccccc1/C=C1\\C(=O)NN(c2ccc(F)cc2)C1=O", "values": [{"measurement": "IC50", "setting": "[1]", "result": "> 50", "unit": "µM"}]}
{"smiles": "COc1ccc(/C=C2\\C(=O)NN(c3ccc(C#N)cc3)C2=O)cc1O", "values": [{"measurement": "IC50", "setting": "[1]", "result": "> 50", "unit": "µM"}]}
{"smiles": "O=C1NN(c2ccc(Cl)c(Cl)c2)C(=O)/C1=C/c1ccccc1[N+](=O)[O-]", "values": [{"measurement": "IC50", "setting": "[1]", "result": "> 50", "unit": "µM"}]}
{"smiles": "O=C1NN(c2ccc(Cl)c(Cl)c2)C(=O)/C1=C/c1ccc(O)cc1", "values": [{"measurement": "IC50", "setting": "[1]", "result": 2.5, "unit": "µM"}]}
{"smiles": "COc1ccccc1/C=C1\\C(=O)NN(c2ccc(Cl)c(Cl)c2)C1=O", "values": [{"measurement": "IC50", "setting": "[1]", "result": "> 50", "unit": "µM"}]}
{"smiles": "COc1ccccc1/C=C1\\C(=O)NN(c2ccc(C#N)cc2)C1=O", "values": [{"measurement": "IC50", "setting": "[1]", "result": 40, "unit": "µM"}]}
{"smiles": "COc1cc(/C=C2\\C(=O)NN(c3ccc(Cl)c(Cl)c3)C2=O)cc(OC)c1O", "values": [{"measurement": "IC50", "setting": "[1]", "result": "> 50", "unit": "µM"}]}
{"smiles": "COc1ccc(N2NC(=O)/C(=C\\c3cc(O)cc(O)c3)C2=O)cc1", "values": [{"measurement": "IC50", "setting": "[1]", "result": "> 50", "unit": "µM"}]}
{"smiles": "COc1cc(/C=C2\\C(=O)NN(c3ccc(Cl)c(Cl)c3)C2=O)cc(OC)c1", "values": [{"measurement": "IC50", "setting": "[1]", "result": 20, "unit": "µM"}]}
{"smiles": "COc1ccc(/C=C2\\C(=O)NN(c3ccc(Cl)c(Cl)c3)C2=O)cc1OC", "values": [{"measurement": "IC50", "setting": "[1]", "result": "> 50", "unit": "µM"}]}
